The record followed here is ChEMBL document CHEMBL1909596, “Synthesis and evaluation of chromenyl barbiturates and thiobarbiturates as potential antitubercular agents” (Bioorg Med Chem Lett, 2011).

As usually defined, the IC50 is the concentration needed to halve the response being measured. The IC90 is the concentration needed for an effect of 90%. By CC50 is commonly meant the concentration at which the toxic effect on the cells reaches its halfway point.

In brackets after ≈: the same amount, converted by molar mass.

In data set [1] the test system is Mycobacterium tuberculosis. The experiment in a line: Antimycobacterial activity against Mycobacterium tuberculosis H37Rv ATCC 27294 by microplate alamar blue assay. The format is functional, organism-based. The method in brief: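 Strain grown in BACTEC 12B medium, broth microdilution with Alamar Blue read-out (TAACF protocol). Primary screen at 6.25 µg/mL; compounds reaching ≥90% growth inhibition retested in 10 twofold dilutions, typically from 100. MIC taken as the lowest concentration giving 90% fluorescence reduction relative to controls. Fluorescent compounds tested in BACTEC 460 radiometric system instead. Rifampin control.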
In general terms: The colour change of resazurin is a common sign of viable cells or microbes.

Data set [2] in a line: Cytotoxicity against african green monkey Vero cells after 72 hrs by celltiter-glo luminescent cell viability assay. The format is cell-based. The conditions noted are these: chlorocebus sabaeus. The method in brief: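 VERO cells exposed to compounds for 72 h. Viability read from ATP content by luminescence. CC50 derived by curve fitting of dose–response curves.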
A short description of data set [3]: Selectivity index, ratio of CC50 african green monkey Vero cells to IC90 for Mycobacterium tuberculosis H37Rv ATCC 27294. The data set is classed as toxicity, cell-based. The method in brief:
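SI calculated as VERO CC50 (72 h luminescent ATP viability assay, curve-fitted) divided by the MABA MIC (90% fluorescence reduction endpoint) for H37Rv.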

As to `Cc1c(C(=O)c2ccc(Cl)cc2)oc2cc3occ(C=C4C(=O)NC(=O)NC4=O)c(=O)c3cc12`, in data set [1], the IC50 amounted to 65.1 µg/mL (≈ 136 µM) and it took 93 µg/mL (≈ 195 µM) to reach the 90% level (IC90).

In data set [1], `Cc1cc(=O)oc2cc3occ(C=C4C(=O)NC(=S)NC4=O)c(=O)c3cc12` gave an IC50 above 100 µg/mL and an IC90 above 100 µg/mL.

Regarding `COc1ccc(C(=O)c2oc3cc4occ(C=C5C(=O)NC(=O)NC5=O)c(=O)c4cc3c2C)cc1`, in data set [1], the IC50 is above 100 µg/mL and the IC90 is above 100 µg/mL.

Consider `Cc1c(C(=O)c2ccc(Br)cc2)oc2cc3occ(C=C4C(=O)NC(=O)NC4=O)c(=O)c3cc12`, for which, in data set [1], the midpoint of inhibition, the IC50, lay at 38.5 µg/mL (≈ 73.9 µM) and it took 55.4 µg/mL (≈ 106 µM) to reach the 90% level (IC90).

Regarding `COc1ccc(C(=O)c2oc3cc4occ(C=C5C(=O)NC(=S)NC5=O)c(=O)c4cc3c2C)cc1`, in data set [1], the IC50 was above 100 µg/mL and the IC90 was above 100 µg/mL.

For `Cc1cc(=O)oc2cc3occ(C=C4C(=O)NC(=O)NC4=O)c(=O)c3cc12`, in data set [1], the IC50 is above 100 µg/mL and the IC90 was above 100 µg/mL.

In data set [1], `Cc1c(C(=O)c2ccc(-c3ccccc3)cc2)oc2cc3occ(C=C4C(=O)NC(=O)NC4=O)c(=O)c3cc12` gave an IC50 above 100 µg/mL and an IC90 above 100 µg/mL.

For `Cc1cc(=O)oc2c(C)c3occ(C=C4C(=O)NC(=O)NC4=O)c(=O)c3cc12`, in data set [1], inhibition was half-maximal at 4.71 µg/mL (≈ 12.4 µM) (IC50) and the IC90 was found to be 5.9 µg/mL (≈ 15.5 µM). For the same compound, in data set [2], the CC50 at 72 h came to 14.3 µg/mL (≈ 37.5 µM). For the same compound, the selectivity ratio in data set [3] was determined as 2.41.

In data set [1], `Cc1c(C(=O)c2ccccc2)oc2cc3occ(C=C4C(=O)NC(=S)NC4=O)c(=O)c3cc12` displayed an IC50 above 100 µg/mL and an IC90 above 100 µg/mL.

In data set [1], `Cc1c(C(=O)c2ccc(Cl)cc2)oc2cc3occ(C=C4C(=O)NC(=S)NC4=O)c(=O)c3cc12` gave an IC50 of 42 µg/mL (≈ 85.3 µM) and an IC90 of 63.8 µg/mL (≈ 129 µM).

In data set [1], `Cc1ccc(C(=O)c2oc3cc4occ(C=C5C(=O)NC(=O)NC5=O)c(=O)c4cc3c2C)cc1` had an IC50 of 55.2 µg/mL (≈ 121 µM) and an IC90 of 84.7 µg/mL (≈ 186 µM).

`NC(=O)c1cnccn1` [PYRAZINAMIDE] registered an IC90 in data set [1] above 20 µg/mL.
